Measured values from ChEMBL document CHEMBL4004837, “Synthesis and Characterization of Urofuranoic Acids: In Vivo Metabolism of 2-(2-Carboxyethyl)-4-methyl-5-propylfuran-3-carboxylic Acid (CMPF) and Effects on in Vitro Insulin Secretion” (J Med Chem, 2017).

How the values were obtained:
[1] = tested on: Plasma; test: Plasma concentration in human; assay type: ADME, cell-free
[2] = Initial plasma concentration in mouse at 3 mg/kg, iv; assay type: ADME, organism-based
How it was run: (§1)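 Mouse pharmacokinetics after single intravenous CMPF dosing at 1 or 3 mg/kg. Plasma exposure was followed over time to derive AUC, C0, terminal half-life, clearance and volume of distribution.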

[3] = Half life in mouse at 1 mg/kg, iv; assay type: ADME, organism-based; conditions: in vivo; how it was run: as §1
[4] = Half life in mouse at 3 mg/kg, iv; assay type: ADME, organism-based; conditions: in vivo; how it was run: as §1
[5] = Clearance in mouse at 3 mg/kg, iv; assay type: ADME, organism-based; conditions: in vivo
[6] = tested on: Plasma; test: (§2) Drug metabolism in CD1 mouse plasma assessed as loss of C2 carboxyl during fragmentation at 6 mg/kg, ip dosed once daily for 3 days followed by dosing of 1:1 mixtures of 2-(2-Carboxyethyl)-4-methyl-5-(1-propyl-1-13C)furan-3-carboxylic Acid and test compound on day 4 and 5 measured 1 hr post dose on day 5 by HPLC-MS analysis; assay type: ADME, organism-based; conditions: in vivo
How it was run: (§3)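 CMPF given 6 mg/kg i.p. once daily for three days. On days four and five, 1:1 mixtures of stable-isotope-labelled and unlabelled CMPF were dosed. Mice were killed 1 h after the day-five dose. Plasma, adipose, muscle and liver were collected and analysed by HPLC-MS (MS/MS for product ions). Metabolites were identified by their distinctive isotope patterns from the labelled/unlabelled mixture.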

[7] = as §2, with “adipose” for “plasma”; assay type: ADME, organism-based, Adipose tissue; conditions: in vivo
How it was run: (§4)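 Mice received CMPF 6 mg/kg intraperitoneally for three days, then 1:1 labeled/unlabeled CMPF mixtures on days four and five. On day five they were euthanized 1 h post-dose, and plasma, adipose, muscle and liver were collected. Samples were analysed by HPLC-MS, with MS/MS of product ions. Metabolites were identified by the distinctive isotope patterns from the 1:1 label mixture.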

[8] = tested on: Plasma; test: as §2, with “2-(2-(Carboxy-13C)ethyl)-4-methyl-5-propylfuran-3-carboxylic-2-13C” for “2-(2-Carboxyethyl)-4-methyl-5-(1-propyl-1-13C)furan-3-carboxylic”; assay type: ADME, organism-based; conditions: in vivo; how it was run: as §3
[9] = tested on: Liver; test: as §2, with “liver” for “plasma”, “2-(2-(Carboxy-13C)ethyl)-4-methyl-5-propylfuran-3-carboxylic-2-13C” for “2-(2-Carboxyethyl)-4-methyl-5-(1-propyl-1-13C)furan-3-carboxylic”; assay type: ADME, organism-based; conditions: in vivo; how it was run: as §4
[10] = tested on: Liver; test: as §2, with “liver” for “plasma”, “2-(2-Carboxyethyl)-4-methyl-5-propyl-(3-13C-furan)-3-13Ccarboxylate” for “2-(2-Carboxyethyl)-4-methyl-5-(1-propyl-1-13C)furan-3-carboxylic Acid”; assay type: ADME, organism-based; conditions: in vivo; how it was run: as §4
[11] = tested on: Plasma; test: as §2, with “glucuronide conjugate formation” for “loss of C2 carboxyl during fragmentation”; assay type: ADME, organism-based; conditions: in vivo; how it was run: as §3
[12] = tested on: HEK293; test: Cytotoxicity against HEK293 cells assessed as fold change in capase3/7 activity by Caspase-Glo 3/7 assay relative to DMSO; assay type: cell-based; conditions: human
[13] = biological target: CYP3A4 (Homo sapiens, UniProt P08684); test: Inhibition of human microsomal CYP3A4 at 10 uM after 3 mins by single quad LC/MS analysis; assay type: ADME; conditions: microsomes
CYP3A4, sequence (P08684 whole entry): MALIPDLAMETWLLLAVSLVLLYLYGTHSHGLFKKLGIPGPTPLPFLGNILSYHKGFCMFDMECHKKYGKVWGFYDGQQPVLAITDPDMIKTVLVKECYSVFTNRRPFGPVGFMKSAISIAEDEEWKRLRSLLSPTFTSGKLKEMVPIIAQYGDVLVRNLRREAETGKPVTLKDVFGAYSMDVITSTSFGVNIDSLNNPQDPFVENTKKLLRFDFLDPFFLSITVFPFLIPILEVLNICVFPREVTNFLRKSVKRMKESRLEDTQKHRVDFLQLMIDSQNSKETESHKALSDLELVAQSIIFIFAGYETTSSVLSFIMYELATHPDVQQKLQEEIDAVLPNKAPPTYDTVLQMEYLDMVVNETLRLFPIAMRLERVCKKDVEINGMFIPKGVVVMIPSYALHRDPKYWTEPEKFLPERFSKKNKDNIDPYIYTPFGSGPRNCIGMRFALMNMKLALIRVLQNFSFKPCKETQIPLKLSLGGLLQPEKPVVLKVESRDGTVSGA

[14] = Suppression of high glucose stimulated insulin secretion in mouse pancreatic islets at 200 uM treated for 24 hrs followed by glucose stimulation for 20 mins by HTRF assay relative to control; assay type: ADME, cell-based; conditions: pancreatic islet
How it was run: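 Mouse islet screening assay in high-glucose (20 mM) medium with compounds at 200 µM. Insulin secretion is expressed as fold change relative to vehicle. Mean of n = 4 experiments with SEM; significance by Student's t-test, p ≤ 0.05.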

[15] = tested on: Liver; test: as §2, with “liver” for “plasma”, “glycerol conjugate formation” for “loss of C2 carboxyl during fragmentation”; assay type: ADME, organism-based; conditions: in vivo; how it was run: as §4
[16] = as §2, with “adipose” for “plasma”, “monoacylglycerol conjugate formation” for “loss of C2 carboxyl during fragmentation”; assay type: ADME, organism-based, Adipose tissue; conditions: in vivo; how it was run: as §4
[17] = as §2, with “muscle” for “plasma”, “diacylglycerol conjugate formation” for “loss of C2 carboxyl during fragmentation”; assay type: ADME, organism-based, Muscle tissue; conditions: in vivo; how it was run: as §4
[18] = as §2, with “muscle” for “plasma”, “oxidative metabolites formation” for “loss of C2 carboxyl during fragmentation”; assay type: ADME, organism-based, Muscle tissue; conditions: in vivo; how it was run: as §3
[19] = tested on: Plasma; test: (§5) Drug metabolism in CD1 mouse plasma assessed as glycerol conjugate formation at 6 mg/kg, ip dosed once daily for 3 days followed by dosing of 1:1 mixtures of 2-(2-(Carboxy-13C)ethyl)-4-methyl-5-propylfuran-3-carboxylic-2-13C Acid and test compound on day 4 and 5 measured 1 hr post dose on day 5 by HPLC-MS analysis; assay type: ADME, organism-based; conditions: in vivo; how it was run: as §3
[20] = as §5, with “adipose” for “plasma”; assay type: ADME, organism-based, Adipose tissue; conditions: in vivo; how it was run: as §4
[21] = tested on: Plasma; test: as §5, with “monoacylglycerol” for “glycerol”; assay type: ADME, organism-based; conditions: in vivo; how it was run: as §3
[22] = tested on: Plasma; test: as §5, with “diacylglycerol” for “glycerol”; assay type: ADME, organism-based; conditions: in vivo; how it was run: as §3
[23] = as §5, with “muscle” for “plasma”, “oxidative metabolites” for “glycerol conjugate”; assay type: ADME, organism-based, Muscle tissue; conditions: in vivo; how it was run: as §4
[24] = tested on: Liver; test: as §5, with “liver” for “plasma”, “oxidative metabolites” for “glycerol conjugate”; assay type: ADME, organism-based; conditions: in vivo; how it was run: as §4
[25] = as §5, with “adipose” for “plasma”, “oxidative metabolites” for “glycerol conjugate”; assay type: ADME, organism-based, Adipose tissue; conditions: in vivo; how it was run: as §4
[26] = (§6) Drug metabolism in CD1 mouse muscle assessed as monoacylglycerol conjugate formation at 6 mg/kg, ip dosed once daily for 3 days followed by dosing of 1:1 mixtures of 2-(2-Carboxyethyl)-4-methyl-5-propyl-(3-13C-furan)-3-13Ccarboxylateand test compound on day 4 and 5 measured 1 hr post dose on day 5 by HPLC-MS analysis; assay type: ADME, organism-based, Muscle tissue; conditions: in vivo; how it was run: as §4
[27] = as §6, with “adipose” for “muscle”; assay type: ADME, organism-based, Adipose tissue; conditions: in vivo; how it was run: as §4
[28] = tested on: Liver; test: as §6, with “liver” for “muscle”, “diacylglycerol” for “monoacylglycerol”; assay type: ADME, organism-based; conditions: in vivo; how it was run: as §4
[29] = tested on: Liver; test: as §6, with “liver” for “muscle”, “oxidative metabolites” for “monoacylglycerol conjugate”; assay type: ADME, organism-based; conditions: in vivo; how it was run: as §4
[30] = Suppression of glucose stimulated insulin secretion in mouse pancreatic islet at 200 uM incubated for 24 hrs followed by glucose stimulation for 20 mins by HTRF assay relative to control

CCCc1oc(CCC(=O)O)c(C(=O)O)c1C
0.8 to 1.1: fold change (FC) [12]
Metabolite_Notdetected: Drug metabolism [15] | Drug metabolism [16] | Drug metabolism [17] | Drug metabolism [18] | Drug metabolism [19] | Drug metabolism [20] | Drug metabolism [21] | Drug metabolism [22] | Drug metabolism [23] | Drug metabolism [24] | Drug metabolism [25] | Drug metabolism [26] | Drug metabolism [27] | Drug metabolism [28] | Drug metabolism [29]
3.27 h: half-life [4]
4.5 h: half-life [3]
130 µM: C0 [2]
0.051 L/h/kg: clearance [5]
Metabolite_Detected: Drug metabolism [6] | Drug metabolism [7] | Drug metabolism [8] | Drug metabolism [9] | Drug metabolism [10] | Drug metabolism [11]
0%: inhibition at 0.05 h, 10 µM [13]
20 to 40 µM: concentration [1]
Toxic: Activity [14] | Activity [30]
